Measured values as given in ChEMBL document CHEMBL1165943, “Design and synthesis of new anticancer pyrimidines with multiple-kinase inhibitory effect” (Bioorg Med Chem, 2010).
Active and inactive are the calls of the source. No cut-off for these calls is given here.

Experiments:
ACHN = experiment: Growth inhibition of human ACHN cells after 48 hrs by sulforhodamine B assay; assay type: functional, cell-based
Method in brief: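 Five-dose SRB assay. Cells in RPMI 1640 with 5% FBS and 2 mM L-glutamine were seeded at 5,000–40,000 cells/well, with a TCA-fixed time-zero plate (Tz) taken at 24 h. Compound stocks were in DMSO, serially diluted 10-fold or ½-log to five concentrations, and incubated 48 h at 37 °C. Plates were stained with SRB and read at 515 nm. IC₅₀ was taken where [(Ti−Tz)/(C−Tz)]×100 = 50.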

EKVX = experiment: Cytotoxicity against human EKVX cells assessed as cell growth at 100 nM after 48 hrs by sulforhodamine B assay; assay type: functional; settings: read-out: Activity
HCT-116 = experiment: Cytotoxicity against human HCT116 cells assessed as cell growth at 100 nM after 48 hrs by sulforhodamine B assay; assay type: functional; settings: HCT-116, 48 h, read-out: Activity
SW-620 = experiment: Cytotoxicity against human SW620 cells assessed as cell growth at 100 nM after 48 hrs by sulforhodamine B assay; assay type: functional; settings: SW-620, 48 h, read-out: Activity
SF-268 = experiment: Cytotoxicity against human SF268 cells assessed as cell growth at 100 nM after 48 hrs by sulforhodamine B assay; assay type: functional; settings: SF-268, 48 h, read-out: Activity
Malme-3M = experiment: Cytotoxicity against human MALME-3M cells assessed as cell growth at 100 nM after 48 hrs by sulforhodamine B assay; assay type: functional; settings: read-out: Activity
OVCAR-4 [1] = experiment: Cytotoxicity against human OVCAR4 cells assessed as cell growth at 100 nM after 48 hrs by sulforhodamine B assay; assay type: functional; settings: OVCAR-4, 48 h, read-out: Activity
HT-29 = experiment: Cytotoxicity against human HT-29 cells assessed as cell growth at 10 uM after 48 hrs by sulforhodamine B assay; assay type: functional; settings: HT-29, 48 h, read-out: Activity
COLO 205 = experiment: Cytotoxicity against human COLO205 cells assessed as cell growth at 0.01 uM after 48 hrs by sulforhodamine B assay; assay type: functional; settings: COLO 205, 48 h, read-out: Activity
Method in brief: (§1)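 Cells grown in RPMI 1640 with 5% FBS and 2 mM L-glutamine, seeded at 5,000–40,000 cells/well by doubling time. Time-zero plates TCA-fixed after 24 h. Five concentrations (10-fold or half-log dilutions from DMSO stock) added; 48 h at 37 °C, 5% CO2. Cold TCA fixation (final 10%, 60 min, 4 °C), 0.4% SRB stain, dye solubilized in 10 mM trizma base, A515.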

DU-145 [2] = experiment: Cytotoxicity against human DU145 cells assessed as cell growth at 100 nM after 48 hrs by sulforhodamine B assay; assay type: functional; settings: DU-145, 48 h, read-out: Activity
UACC-62 = experiment: Cytotoxicity against human UACC62 cells assessed as cell growth at 10 uM after 48 hrs by sulforhodamine B assay; assay type: functional; settings: UACC-62, 48 h, read-out: Activity
IGROV-1 [3] = experiment: Cytotoxicity against human IGROV1 cells assessed as cell growth at 10 uM after 48 hrs by sulforhodamine B assay; assay type: functional; settings: IGROV-1, 48 h, read-out: Activity
OVCAR-4 [4] = experiment: Cytotoxicity against human OVCAR4 cells assessed as cell growth at 10 uM after 48 hrs by sulforhodamine B assay; assay type: functional; settings: OVCAR-4, 48 h, read-out: Activity
786-0 = experiment: Cytotoxicity against human 786-0 cells assessed as cell growth at 10 uM after 48 hrs by sulforhodamine B assay; assay type: functional; settings: 786-0, 48 h, read-out: Activity; method in brief: as §1
DU-145 [5] = experiment: Cytotoxicity against human DU145 cells assessed as cell growth at 10 uM after 48 hrs by sulforhodamine B assay; assay type: functional; settings: DU-145, 48 h, read-out: Activity
MDA-MB-231 [6] = experiment: Cytotoxicity against human MDA-MB-231 cells assessed as cell growth at 10 uM after 48 hrs by sulforhodamine B assay; assay type: functional; settings: MDA-MB-231, 48 h, read-out: Activity
MDA-MB-231 [7] = experiment: Cytotoxicity against human MDA-MB-231 cells assessed as cell growth at 100 nM after 48 hrs by sulforhodamine B assay; assay type: functional; settings: MDA-MB-231, 48 h, read-out: Activity
BT-549 = experiment: Cytotoxicity against human BT549 cells assessed as cell growth at 100 nM after 48 hrs by sulforhodamine B assay; assay type: functional; settings: BT-549, 48 h, read-out: Activity; method in brief: as §1
NCI-H460 [8] = experiment: Cytotoxicity against human NCI-H460 cells assessed as cell growth at 1 uM after 48 hrs by sulforhodamine B assay; assay type: functional; settings: NCI-H460, 48 h, read-out: Activity
IGROV-1 [9] = experiment: Cytotoxicity against human IGROV1 cells assessed as cell growth at 0.01 uM after 48 hrs by sulforhodamine B assay; assay type: functional; settings: IGROV-1, 48 h, read-out: Activity
OVCAR-3 = experiment: Cytotoxicity against human OVCAR-3 cells assessed as cell growth at 0.01 uM after 48 hrs by sulforhodamine B assay; assay type: functional; settings: OVCAR-3, 48 h, read-out: Activity
A498 = experiment: Cytotoxicity against human A498 cells assessed as cell growth at 0.01 uM after 48 hrs by sulforhodamine B assay; assay type: functional; settings: A498, 48 h, read-out: Activity; method in brief: as §1
SK-OV-3 = experiment: Cytotoxicity against human SKOV3 cells assessed as cell growth at 1 uM after 48 hrs by sulforhodamine B assay; assay type: functional; settings: SK-OV-3, 48 h, read-out: Activity
UO-31 = experiment: Cytotoxicity against human UO31 cells assessed as cell growth at 1 uM after 48 hrs by sulforhodamine B assay; assay type: functional; settings: UO-31, 48 h, read-out: Activity
NCI-H460 [10] = experiment: Cytotoxicity against human NCI-H460 cells assessed as cell growth at 10 uM after 48 hrs by sulforhodamine B assay; assay type: functional; settings: NCI-H460, 48 h, read-out: Activity
HOP-92 = experiment: Growth inhibition of human HOP92 cells after 48 hrs by sulforhodamine B assay; assay type: functional, cell-based
Method in brief: (§2)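 Cells grown in RPMI 1640 with 5% FBS and 2 mM L-glutamine, seeded at 5,000–40,000 cells/well according to doubling time. After 24 h, time-zero plates are TCA-fixed. Five concentrations (10-fold or ½log dilutions, DMSO stocks) are applied for 48 h at 37 °C, 5% CO₂. Cells are TCA-fixed, SRB-stained and read at 515 nm. IC₅₀ is taken from [(Ti−Tz)/(C−Tz)]×100 = 50.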

NCI-H460 [11] = experiment: Growth inhibition of human NCI-H460 cells after 48 hrs by sulforhodamine B assay; assay type: functional, cell-based; settings: NCI-H460, 48 h; for CC50: read-out: LC50 (the source's name); method in brief: as §2
LOX IMVI = experiment: Growth inhibition of human LOXIMVI cells after 48 hrs by sulforhodamine B assay; assay type: functional, cell-based; settings: for CC50: read-out: LC50 (the source's name); method in brief: as §2

Row | Compound | GI50 (ACHN) [µM] | IC50 (ACHN) [µM] | LC50 (50% lethal concentration) (ACHN) [µM] | TGI (ACHN) [µM] | growth at 0.1 µM (EKVX) [%] | growth at 0.1 µM (HCT-116) [%] | growth at 0.1 µM (SW-620) [%] | growth at 0.1 µM (SF-268) [%] | growth at 0.1 µM (Malme-3M) [%] | growth at 0.1 µM (OVCAR-4 [1]) [%] | growth at 10 µM (HT-29) [%] | growth at 0.01 µM (COLO 205) [%] | growth at 0.1 µM (DU-145 [2]) [%] | growth at 10 µM (UACC-62) [%] | growth at 10 µM (IGROV-1 [3]) [%] | growth at 10 µM (OVCAR-4 [4]) [%] | growth at 10 µM (786-0) [%] | growth at 10 µM (DU-145 [5]) [%] | growth at 10 µM (MDA-MB-231 [6]) [%] | growth at 0.1 µM (MDA-MB-231 [7]) [%] | further results
1 | CC(=O)Nc1cccc(-c2ccc(-c3ccnc(NC(=O)Nc4cc(C(F)(F)F)cc(C(F)(F)F)c4)n3)cn2)c1.Cl | 3.83 | 3.83 | 47.1 | 15.5 | 63 | 72 | 97 | 93 | 93 | 61 | -64 | 100 | 102 | 100 | -21 | -87 | 100 | -93 | -71 | 77 | growth at 0.1 µM (BT-549): 87%; growth at 1 µM (NCI-H460 [8]): -14%; growth at 0.01 µM (IGROV-1 [9]): 95%; growth at 0.01 µM (OVCAR-3): 105%; growth at 0.01 µM (A498): 92%; growth at 1 µM (SK-OV-3): 65%; growth at 1 µM (UO-31): 48%; growth at 10 µM (NCI-H460 [10]): -60%; LC50 (HOP-92): inactive; TGI (HOP-92): inactive; IC50 (HOP-92; hop-92): Not Active; GI50 (NCI-H460 [11]): 2.06 µM; IC50 (NCI-H460 [11]): 2.06 µM; TGI (NCI-H460 [11]): 7.07 µM; CC50 (NCI-H460 [11]): 59.7 µM; GI50 (LOX IMVI): 1.79 µM; IC50 (LOX IMVI): 1.79 µM; TGI (LOX IMVI): inactive; CC50 (LOX IMVI): > 100 µM
2 | CC(=O)c1ccccc1-c1ccc(-c2ccnc(NC(=O)Nc3cc(N4CCOCC4)cc(C(F)(F)F)c3)n2)cn1 | > 100 | 6.89 | > 100 | > 100 | 91 | 86 | 93 | 90 | 78 | 92 | 91 | 114 | 77 | 63 | 41 | 91 | 10 | 59 | 56 | 84 | growth at 0.1 µM (BT-549): 74%; growth at 1 µM (NCI-H460 [8]): 61%; growth at 0.01 µM (IGROV-1 [9]): 96%; growth at 0.01 µM (OVCAR-3): 95%; growth at 0.01 µM (A498): 83%; growth at 1 µM (SK-OV-3): 48%; growth at 1 µM (UO-31): 82%; growth at 10 µM (NCI-H460 [10]): 88%; TGI (HOP-92): inactive; GI50 (HOP-92; Homo sapiens, HOP-92, 48 h): 4.29 µM; IC50 (HOP-92; Homo sapiens, HOP-92, 48 h, read-out: IC50): 2.95 µM; CC50 (HOP-92; Homo sapiens, HOP-92, 48 h, read-out: LC50 (the source's name)): > 100 µM; GI50 (NCI-H460 [11]): > 100 µM; IC50 (NCI-H460 [11]): > 100 µM; TGI (NCI-H460 [11]): > 100 µM; CC50 (NCI-H460 [11]): > 100 µM; GI50 (LOX IMVI): 34.9 µM; IC50 (LOX IMVI): > 100 µM; TGI (LOX IMVI): > 100 µM; CC50 (LOX IMVI): > 100 µM
